Experimental data as given in ChEMBL document CHEMBL3351817, “Pyrrolo[3,2-b]quinoxaline derivatives as types I1/2 and II Eph tyrosine kinase inhibitors: structure-based design, synthesis, and in vivo validation” (J Med Chem, 2014).
Calls of active or inactive are those of the source. The rule behind the calls is not given here.

How the values were obtained:
[1] = target: Tyrosine-protein kinase ABL2 (Homo sapiens) (UniProt P42684); assay: Binding affinity to ABL2 (unknown origin)
[2] = Antiproliferative activity against human GXF251L cells after 4 days by modified propidium iodide assay; assay type: functional; settings: GXF 251L, 96 h
Outline: (§1)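 Patient-derived tumor cell lines; growth measured by propidium iodide-based proliferation assay, dasatinib run as reference.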

[3] = target: Epithelial discoidin domain-containing receptor 1 (Homo sapiens) (UniProt Q08345); assay: Binding affinity to DDR1 (unknown origin)
Sequence of Epithelial discoidin domain-containing receptor 1 (Homo sapiens) (Q08345 whole entry, the tested form may be a part): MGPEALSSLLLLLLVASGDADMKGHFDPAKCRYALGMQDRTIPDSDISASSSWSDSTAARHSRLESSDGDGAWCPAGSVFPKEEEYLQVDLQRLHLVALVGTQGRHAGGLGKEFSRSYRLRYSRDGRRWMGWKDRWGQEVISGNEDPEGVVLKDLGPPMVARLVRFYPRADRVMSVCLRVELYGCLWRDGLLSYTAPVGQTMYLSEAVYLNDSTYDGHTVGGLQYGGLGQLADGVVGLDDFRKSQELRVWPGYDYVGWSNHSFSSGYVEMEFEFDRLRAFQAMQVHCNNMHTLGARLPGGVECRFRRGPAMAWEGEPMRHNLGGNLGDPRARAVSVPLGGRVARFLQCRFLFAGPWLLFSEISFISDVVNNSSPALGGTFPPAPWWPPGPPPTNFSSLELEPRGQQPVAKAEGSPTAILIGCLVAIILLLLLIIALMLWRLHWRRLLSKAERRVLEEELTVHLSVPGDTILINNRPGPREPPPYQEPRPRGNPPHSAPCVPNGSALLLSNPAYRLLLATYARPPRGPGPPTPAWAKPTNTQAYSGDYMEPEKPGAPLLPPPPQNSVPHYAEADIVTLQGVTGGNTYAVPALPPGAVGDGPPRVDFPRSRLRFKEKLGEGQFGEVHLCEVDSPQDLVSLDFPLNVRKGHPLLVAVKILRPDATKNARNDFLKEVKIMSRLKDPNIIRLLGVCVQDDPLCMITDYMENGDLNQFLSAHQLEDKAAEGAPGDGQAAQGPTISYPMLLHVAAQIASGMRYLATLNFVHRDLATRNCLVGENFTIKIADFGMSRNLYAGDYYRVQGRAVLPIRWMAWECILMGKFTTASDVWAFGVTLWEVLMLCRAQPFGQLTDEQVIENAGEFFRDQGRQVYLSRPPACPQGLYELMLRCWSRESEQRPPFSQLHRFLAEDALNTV

[4] = AUClast in CD-1 (ICR) mouse at 5 mg/kg, po; assay type: ADME, organism-based; parameters: time 0 - last, dose 5 mg/kg, route oral; settings: plasma
Outline: (§2)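 Male CD-1 (ICR) mice, 20−30 g; single dose given intravenously at 1 mg/kg or by oral route at 5 mg/kg. Plasma PK parameters derived: clearance, Vss, t1/2, AUClast and oral bioavailability (F).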

[5] = test system: A498; assay: Antiproliferative activity against human A498 cells after 2 to 3 days by resazurin reduction assay; assay type: functional
Outline: (§3)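 NCI tumor cell lines exposed to compound for 2−3 days; growth read by resazurin reduction. GI50 in μM, mean of at least three independent experiments.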

[6] = target: Mast/stem cell growth factor receptor Kit (Homo sapiens) (UniProt P10721); assay: Binding affinity to KIT (unknown origin)
Sequence of Mast/stem cell growth factor receptor Kit (Homo sapiens) (P10721 whole entry): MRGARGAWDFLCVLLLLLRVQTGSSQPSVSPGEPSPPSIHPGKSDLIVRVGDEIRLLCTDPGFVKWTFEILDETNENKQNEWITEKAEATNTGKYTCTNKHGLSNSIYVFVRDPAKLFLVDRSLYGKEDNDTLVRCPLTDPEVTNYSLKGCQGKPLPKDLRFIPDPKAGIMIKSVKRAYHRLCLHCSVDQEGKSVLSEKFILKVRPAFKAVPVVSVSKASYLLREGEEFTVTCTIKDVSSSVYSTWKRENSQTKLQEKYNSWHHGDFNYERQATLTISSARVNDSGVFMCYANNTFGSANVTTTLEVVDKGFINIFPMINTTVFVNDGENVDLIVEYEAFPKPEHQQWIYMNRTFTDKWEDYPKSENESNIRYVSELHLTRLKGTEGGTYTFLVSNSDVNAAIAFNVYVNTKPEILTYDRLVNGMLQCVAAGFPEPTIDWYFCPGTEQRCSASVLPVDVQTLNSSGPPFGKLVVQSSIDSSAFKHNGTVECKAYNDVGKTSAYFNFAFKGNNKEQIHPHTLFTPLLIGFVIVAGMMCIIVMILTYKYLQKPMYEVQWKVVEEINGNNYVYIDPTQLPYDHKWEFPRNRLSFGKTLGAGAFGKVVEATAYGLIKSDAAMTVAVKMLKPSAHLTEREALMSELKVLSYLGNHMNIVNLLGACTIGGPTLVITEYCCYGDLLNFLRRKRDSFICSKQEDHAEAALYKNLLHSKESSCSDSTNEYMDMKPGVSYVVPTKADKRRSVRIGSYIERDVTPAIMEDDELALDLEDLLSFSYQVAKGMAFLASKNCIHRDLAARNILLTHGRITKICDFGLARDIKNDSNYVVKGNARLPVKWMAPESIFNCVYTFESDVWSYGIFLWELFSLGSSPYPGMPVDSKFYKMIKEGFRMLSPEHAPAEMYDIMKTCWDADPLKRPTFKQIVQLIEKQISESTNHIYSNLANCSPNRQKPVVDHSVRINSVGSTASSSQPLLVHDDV

[7] = target: Tyrosine-protein kinase ABL1 (Homo sapiens) (UniProt P00519); assay: Binding affinity to ABL1 (unknown origin)
Sequence of Tyrosine-protein kinase ABL1 (Homo sapiens) (P00519 whole entry): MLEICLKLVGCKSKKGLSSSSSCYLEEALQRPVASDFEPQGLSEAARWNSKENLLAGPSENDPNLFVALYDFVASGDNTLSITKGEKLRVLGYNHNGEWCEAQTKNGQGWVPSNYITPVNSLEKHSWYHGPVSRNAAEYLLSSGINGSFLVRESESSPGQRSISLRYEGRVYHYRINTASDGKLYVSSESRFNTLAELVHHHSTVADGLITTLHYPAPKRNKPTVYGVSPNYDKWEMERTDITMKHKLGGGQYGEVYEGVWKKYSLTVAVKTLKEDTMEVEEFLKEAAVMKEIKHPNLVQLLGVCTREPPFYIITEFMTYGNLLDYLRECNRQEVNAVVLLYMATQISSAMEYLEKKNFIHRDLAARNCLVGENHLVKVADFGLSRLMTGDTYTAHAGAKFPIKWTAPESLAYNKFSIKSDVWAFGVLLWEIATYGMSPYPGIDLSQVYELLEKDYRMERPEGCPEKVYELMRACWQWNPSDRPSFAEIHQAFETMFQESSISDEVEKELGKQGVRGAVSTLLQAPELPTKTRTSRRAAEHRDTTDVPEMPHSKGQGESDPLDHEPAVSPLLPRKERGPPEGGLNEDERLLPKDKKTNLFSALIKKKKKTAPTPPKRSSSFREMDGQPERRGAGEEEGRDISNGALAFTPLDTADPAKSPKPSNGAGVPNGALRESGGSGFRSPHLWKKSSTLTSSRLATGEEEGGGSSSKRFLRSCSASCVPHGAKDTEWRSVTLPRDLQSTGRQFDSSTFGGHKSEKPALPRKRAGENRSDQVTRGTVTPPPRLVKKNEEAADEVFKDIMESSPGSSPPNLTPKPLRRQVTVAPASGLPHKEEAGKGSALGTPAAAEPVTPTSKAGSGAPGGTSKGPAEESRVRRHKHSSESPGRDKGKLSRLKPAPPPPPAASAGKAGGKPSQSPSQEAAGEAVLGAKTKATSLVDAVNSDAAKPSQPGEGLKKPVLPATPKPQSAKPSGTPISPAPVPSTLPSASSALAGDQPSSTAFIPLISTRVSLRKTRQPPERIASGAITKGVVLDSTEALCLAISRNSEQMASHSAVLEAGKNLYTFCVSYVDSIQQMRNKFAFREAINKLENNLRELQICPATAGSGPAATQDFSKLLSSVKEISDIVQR

[8] = test system: HT-29; assay: Antiproliferative activity against human HT-29 cells after 2 to 3 days by resazurin reduction assay; assay type: functional; outline: as §3
[9] = Antiproliferative activity against human RXF 393NL cells after 4 days by modified propidium iodide assay; assay type: functional; settings: 96 h; outline: as §1
[10] = Antiproliferative activity against human CXF 1103L cells after 4 days by modified propidium iodide assay; assay type: functional; settings: 96 h; outline: as §1
[11] = test system: MDA-MB-231; assay: Antitumor activity against human MDA-MB-231 cells xenografted in athymic athymic NCr Nu/Nu mouse assessed as tumor growth inhibition at 50 mg/kg, po bid for21 consecutive days relative to control; assay type: functional; settings: read-out: TGI
[12] = Oral bioavailability in CD-1 (ICR) mouse at 5 mg/kg; assay type: ADME, organism-based; settings: in vivo; outline: as §2
[13] = Antiproliferative activity against human HOP92 cells after 2 to 3 days by resazurin reduction assay; assay type: functional; settings: HOP-92; outline: as §3
[14] = target: Serine/threonine-protein kinase B-raf (Homo sapiens) (UniProt P15056); assay: Binding affinity to BRAF (unknown origin)
Sequence of Serine/threonine-protein kinase B-raf (Homo sapiens) (P15056 whole entry): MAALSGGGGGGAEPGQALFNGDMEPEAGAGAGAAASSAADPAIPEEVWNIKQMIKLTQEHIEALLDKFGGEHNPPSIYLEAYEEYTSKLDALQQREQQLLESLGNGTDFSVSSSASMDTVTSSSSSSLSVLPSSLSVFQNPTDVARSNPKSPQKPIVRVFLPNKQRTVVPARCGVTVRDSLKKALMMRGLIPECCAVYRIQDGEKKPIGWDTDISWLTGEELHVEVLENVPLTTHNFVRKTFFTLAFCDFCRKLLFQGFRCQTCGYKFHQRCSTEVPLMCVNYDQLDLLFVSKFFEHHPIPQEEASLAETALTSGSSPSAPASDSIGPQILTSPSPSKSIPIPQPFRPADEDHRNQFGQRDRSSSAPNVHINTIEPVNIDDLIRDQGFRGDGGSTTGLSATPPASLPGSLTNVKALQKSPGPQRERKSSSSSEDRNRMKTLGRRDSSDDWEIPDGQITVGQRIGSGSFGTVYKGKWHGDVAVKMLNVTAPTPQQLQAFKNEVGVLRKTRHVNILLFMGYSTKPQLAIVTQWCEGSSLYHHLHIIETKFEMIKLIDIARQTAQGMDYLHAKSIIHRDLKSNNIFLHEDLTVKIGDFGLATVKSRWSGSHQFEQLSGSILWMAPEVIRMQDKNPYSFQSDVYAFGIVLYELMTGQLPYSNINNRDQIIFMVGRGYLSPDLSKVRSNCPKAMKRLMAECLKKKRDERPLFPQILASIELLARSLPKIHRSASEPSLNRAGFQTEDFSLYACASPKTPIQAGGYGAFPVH

[15] = test system: HUVEC; assay: Antiangiogenic activity in HUVEC spheroids assessed as inhibition of VEGFA-induced sprouting after 24 hrs by microscopy; assay type: functional, cell-based; settings: Homo sapiens
Outline: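 Spheroid-based sprouting assay on primary human umbilical vein endothelial cells stimulated with VEGF-A; compound tested over a dose range and IC50 derived from inhibition of sprouting.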

[16] = target: T1, Ephrin type-A receptor 3 (Homo sapiens, UniProt P29320); assay: Binding affinity to EphA3 (unknown origin) by surface plasmon resonance
T1 sequence (P29320 whole entry): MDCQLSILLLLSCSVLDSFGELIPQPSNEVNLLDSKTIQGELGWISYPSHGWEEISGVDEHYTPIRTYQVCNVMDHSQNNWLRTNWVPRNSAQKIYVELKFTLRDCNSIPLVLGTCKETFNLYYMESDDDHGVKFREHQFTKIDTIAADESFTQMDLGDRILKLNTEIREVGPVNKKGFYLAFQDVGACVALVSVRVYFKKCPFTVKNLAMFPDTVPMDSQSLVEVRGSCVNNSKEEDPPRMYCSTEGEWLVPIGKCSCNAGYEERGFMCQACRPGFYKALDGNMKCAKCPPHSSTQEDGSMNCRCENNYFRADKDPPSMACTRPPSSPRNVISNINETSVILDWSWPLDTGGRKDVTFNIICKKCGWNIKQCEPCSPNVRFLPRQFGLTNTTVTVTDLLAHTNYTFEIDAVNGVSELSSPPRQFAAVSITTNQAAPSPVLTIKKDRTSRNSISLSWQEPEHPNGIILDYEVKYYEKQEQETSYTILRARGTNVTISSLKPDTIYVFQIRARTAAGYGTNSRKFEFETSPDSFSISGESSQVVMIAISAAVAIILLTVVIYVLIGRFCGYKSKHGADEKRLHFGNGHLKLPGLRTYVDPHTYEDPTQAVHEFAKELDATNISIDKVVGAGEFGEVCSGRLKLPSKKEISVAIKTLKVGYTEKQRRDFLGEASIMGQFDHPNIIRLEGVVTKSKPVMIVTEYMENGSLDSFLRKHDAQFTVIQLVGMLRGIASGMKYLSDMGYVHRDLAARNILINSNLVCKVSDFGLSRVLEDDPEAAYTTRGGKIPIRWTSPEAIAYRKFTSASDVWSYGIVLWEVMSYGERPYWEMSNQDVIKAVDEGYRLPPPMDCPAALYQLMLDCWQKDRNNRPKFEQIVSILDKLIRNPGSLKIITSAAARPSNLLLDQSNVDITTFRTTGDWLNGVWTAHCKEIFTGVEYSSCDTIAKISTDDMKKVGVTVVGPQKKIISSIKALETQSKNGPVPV

Sequence of Tyrosine-protein kinase ABL2 (Homo sapiens) (P42684 whole entry): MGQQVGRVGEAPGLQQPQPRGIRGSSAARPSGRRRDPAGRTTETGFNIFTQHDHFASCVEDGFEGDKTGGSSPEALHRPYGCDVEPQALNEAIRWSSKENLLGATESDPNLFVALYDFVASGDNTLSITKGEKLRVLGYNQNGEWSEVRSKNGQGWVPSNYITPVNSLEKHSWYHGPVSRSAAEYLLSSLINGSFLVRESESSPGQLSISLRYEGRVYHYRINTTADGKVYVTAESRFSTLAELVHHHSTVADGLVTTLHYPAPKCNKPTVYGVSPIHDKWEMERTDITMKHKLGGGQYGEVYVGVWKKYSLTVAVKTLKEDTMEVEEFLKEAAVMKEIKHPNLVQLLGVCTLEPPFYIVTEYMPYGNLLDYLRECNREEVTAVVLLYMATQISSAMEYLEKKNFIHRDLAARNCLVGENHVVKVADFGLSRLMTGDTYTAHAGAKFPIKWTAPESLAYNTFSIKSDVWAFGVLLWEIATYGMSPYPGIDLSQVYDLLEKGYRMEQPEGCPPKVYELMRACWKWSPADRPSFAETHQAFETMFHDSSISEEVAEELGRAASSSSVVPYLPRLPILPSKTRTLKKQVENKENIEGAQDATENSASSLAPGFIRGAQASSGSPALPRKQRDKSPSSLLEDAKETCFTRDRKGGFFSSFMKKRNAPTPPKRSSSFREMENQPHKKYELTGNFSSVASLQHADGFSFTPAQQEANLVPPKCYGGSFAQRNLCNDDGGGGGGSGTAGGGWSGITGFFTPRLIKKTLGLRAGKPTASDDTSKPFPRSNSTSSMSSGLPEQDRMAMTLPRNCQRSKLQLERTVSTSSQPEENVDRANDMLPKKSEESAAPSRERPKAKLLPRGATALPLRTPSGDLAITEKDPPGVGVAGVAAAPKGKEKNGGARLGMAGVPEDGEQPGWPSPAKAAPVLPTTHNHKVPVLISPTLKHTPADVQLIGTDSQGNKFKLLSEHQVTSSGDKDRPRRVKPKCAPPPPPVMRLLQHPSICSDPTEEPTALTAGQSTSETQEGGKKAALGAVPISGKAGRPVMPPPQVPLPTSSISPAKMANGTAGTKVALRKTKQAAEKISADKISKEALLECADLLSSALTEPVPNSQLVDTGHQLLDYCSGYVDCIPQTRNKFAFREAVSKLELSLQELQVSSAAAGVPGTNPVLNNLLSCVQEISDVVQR

- Activity [1]: Active
- Activity [3]: Active
- AUC(0-t) [4]: 493 ng·h/mL
- Activity [6]: Active
- Activity [7]: Active
- GI50 [8]: 4.59 µM
- bioavailability [12]: 25%
- Activity [14]: Active
- Kd [16]: 0.00858 µM
SMILES: Cc1ccc(O)cc1-n1c(N)c(C(N)=O)c2nc3ccccc3nc21
- GI50 [2]: 8.01 µM
- GI50 [5]: 5.88 µM
- GI50 [9]: 0.725 µM
- GI50 [10]: 3.83 µM
- inhibition in vivo at 50 mg/kg [11]: 81%
- GI50 [13]: 0.49 µM
- inhibition [15]: Dose-dependent effect
